Measured values reported in ChEMBL document CHEMBL4014298, “Discovery of a series of 8-(1-phenylpyrrolidin-2-yl)-6-carboxamide-2-morpholino-4H-chromen-4-one as PI3Kβ/δ inhibitors for the treatment of PTEN-deficient tumours” (Bioorg Med Chem Lett, 2017).
Each block holds one compound with its values, some of them ahead of it.

Assays:
[1] = target: Phosphatidylinositol 4,5-bisphosphate 3-kinase catalytic subunit alpha isoform (Homo sapiens, UniProt P42336); experiment: Inhibition of recombinant human PI3Kalpha using PIP2 as substrate preincubated for 20 mins followed by substrate addition measured after 80 mins in presence of ATP by Kinase Glo luminescence assay
[2] = species: Homo sapiens; experiment: Selectivity ratio of IC50 for PI3Kalpha mutant in human BT474 cells to IC50 for PI3Kbeta in PTEN-deficient human MDA-MB-468 cells; assay type: cell-based
Method in brief: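 Ratio of two cellular IC50s. PI3Kα IC50 is from inhibition of AKT Thr308 phosphorylation in PIK3CA-mutant human breast ductal carcinoma BT474 cells. PI3Kβ IC50 is from inhibition of AKT Ser473 phosphorylation in PTEN-null breast adenocarcinoma MDA-MB-468 cells.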

[3] = AUC in mouse at 30 umol/kg, po; assay type: ADME; settings: in vivo
[4] = target: T1, Phosphatidylinositol 4,5-bisphosphate 3-kinase catalytic subunit beta isoform (Homo sapiens, UniProt P42338); experiment: Inhibition of recombinant human PI3Kbeta using PIP2 as substrate preincubated for 20 mins followed by substrate addition measured after 80 mins in presence of ATP by Kinase Glo luminescence assay
[5] = target: Phosphatidylinositol 4,5-bisphosphate 3-kinase catalytic subunit gamma isoform (Homo sapiens, UniProt P48736); experiment: Inhibition of recombinant human PI3Kgamma using PIP2 as substrate preincubated for 20 mins followed by substrate addition measured after 80 mins in presence of ATP by Kinase Glo luminescence assay
Method in brief: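 Enzyme IC50 against PI3Kγ, single determination (n=1).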

[6] = target: T1, Phosphatidylinositol 4,5-bisphosphate 3-kinase catalytic subunit beta isoform; experiment: Inhibition of PI3Kbeta in PTEN-deficient human MDA-MB-468 cells assessed as decrease in AKT phosphorylation at Ser473 measured after 2 hrs
[7] = target: T2, Phosphatidylinositol 4,5-bisphosphate 3-kinase catalytic subunit delta isoform (Homo sapiens, UniProt O00329); experiment: Inhibition of recombinant human PI3Kdelta using PIP2 as substrate preincubated for 20 mins followed by substrate addition measured after 80 mins in presence of ATP by Kinase Glo luminescence assay
T2 sequence (O00329 whole entry): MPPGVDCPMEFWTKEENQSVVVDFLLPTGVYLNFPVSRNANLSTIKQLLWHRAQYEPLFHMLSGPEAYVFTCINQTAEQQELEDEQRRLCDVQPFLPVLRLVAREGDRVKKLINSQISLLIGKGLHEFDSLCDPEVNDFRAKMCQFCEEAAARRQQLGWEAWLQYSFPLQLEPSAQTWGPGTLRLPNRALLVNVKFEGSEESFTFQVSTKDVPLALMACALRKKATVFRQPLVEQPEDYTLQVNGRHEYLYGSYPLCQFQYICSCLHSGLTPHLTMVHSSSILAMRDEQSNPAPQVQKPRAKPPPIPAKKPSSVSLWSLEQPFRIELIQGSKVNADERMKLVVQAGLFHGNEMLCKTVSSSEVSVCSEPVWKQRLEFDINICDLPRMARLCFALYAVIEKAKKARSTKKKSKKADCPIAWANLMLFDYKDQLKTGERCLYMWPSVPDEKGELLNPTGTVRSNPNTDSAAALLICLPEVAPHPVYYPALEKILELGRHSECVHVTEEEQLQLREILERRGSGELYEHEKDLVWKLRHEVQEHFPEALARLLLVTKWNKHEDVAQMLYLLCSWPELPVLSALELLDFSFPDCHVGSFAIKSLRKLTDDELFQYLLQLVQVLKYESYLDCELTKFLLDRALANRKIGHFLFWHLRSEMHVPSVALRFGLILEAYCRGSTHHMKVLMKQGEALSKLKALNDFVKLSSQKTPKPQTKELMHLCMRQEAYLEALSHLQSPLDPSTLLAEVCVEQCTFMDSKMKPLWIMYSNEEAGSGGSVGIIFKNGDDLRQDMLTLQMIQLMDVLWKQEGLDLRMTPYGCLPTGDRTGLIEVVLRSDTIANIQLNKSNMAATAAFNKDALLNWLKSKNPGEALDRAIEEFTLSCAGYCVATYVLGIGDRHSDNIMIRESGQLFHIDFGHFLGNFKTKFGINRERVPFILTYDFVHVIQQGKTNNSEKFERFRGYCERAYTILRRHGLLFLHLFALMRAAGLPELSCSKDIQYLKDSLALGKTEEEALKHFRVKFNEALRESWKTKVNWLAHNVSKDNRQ

[8] = Intrinsic clearance in human hepatocytes assessed per million cells; assay type: ADME, cell-based, Hepatocyte; settings: read-out: CLH
[9] = Inhibition of PI3Kalpha mutant in human BT474 cells assessed as decrease in AKT phosphorylation at Thr308 after 2 hrs; assay type: cell-based; settings: BT-474, 2 h
[10] = Lipophilicity, log D of the compound at pH 7.4; settings: buffer
[11] = Apparent permeability across apical to basolateral side in human Caco2 cells; settings: Caco-2
[12] = Clearance in mouse blood at 5 umol/kg, iv or 30 umol/kg, po; assay type: ADME, organism-based
[13] = Intrinsic clearance in mouse hepatocytes assessed per million cells; assay type: ADME, cell-based, Hepatocyte; settings: read-out: CLH
Method in brief: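 Intrinsic clearance measured in mouse or dog hepatocytes, expressed as CL_int in […].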

[14] = Oral bioavailability in mouse blood at 30 umol/kg; assay type: ADME, organism-based
[15] = Volume of distribution at steady state in mouse blood at 5 umol/kg, iv or 30 umol/kg, po; assay type: ADME, organism-based; settings: read-out: Vdss
[16] = Fraction unbound in human plasma; assay type: ADME, cell-free
Method in brief: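 Plasma protein binding in mouse, dog or human plasma, reported as fraction unbound (%).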

T1 sequence (P42338 whole entry, canonical isoform): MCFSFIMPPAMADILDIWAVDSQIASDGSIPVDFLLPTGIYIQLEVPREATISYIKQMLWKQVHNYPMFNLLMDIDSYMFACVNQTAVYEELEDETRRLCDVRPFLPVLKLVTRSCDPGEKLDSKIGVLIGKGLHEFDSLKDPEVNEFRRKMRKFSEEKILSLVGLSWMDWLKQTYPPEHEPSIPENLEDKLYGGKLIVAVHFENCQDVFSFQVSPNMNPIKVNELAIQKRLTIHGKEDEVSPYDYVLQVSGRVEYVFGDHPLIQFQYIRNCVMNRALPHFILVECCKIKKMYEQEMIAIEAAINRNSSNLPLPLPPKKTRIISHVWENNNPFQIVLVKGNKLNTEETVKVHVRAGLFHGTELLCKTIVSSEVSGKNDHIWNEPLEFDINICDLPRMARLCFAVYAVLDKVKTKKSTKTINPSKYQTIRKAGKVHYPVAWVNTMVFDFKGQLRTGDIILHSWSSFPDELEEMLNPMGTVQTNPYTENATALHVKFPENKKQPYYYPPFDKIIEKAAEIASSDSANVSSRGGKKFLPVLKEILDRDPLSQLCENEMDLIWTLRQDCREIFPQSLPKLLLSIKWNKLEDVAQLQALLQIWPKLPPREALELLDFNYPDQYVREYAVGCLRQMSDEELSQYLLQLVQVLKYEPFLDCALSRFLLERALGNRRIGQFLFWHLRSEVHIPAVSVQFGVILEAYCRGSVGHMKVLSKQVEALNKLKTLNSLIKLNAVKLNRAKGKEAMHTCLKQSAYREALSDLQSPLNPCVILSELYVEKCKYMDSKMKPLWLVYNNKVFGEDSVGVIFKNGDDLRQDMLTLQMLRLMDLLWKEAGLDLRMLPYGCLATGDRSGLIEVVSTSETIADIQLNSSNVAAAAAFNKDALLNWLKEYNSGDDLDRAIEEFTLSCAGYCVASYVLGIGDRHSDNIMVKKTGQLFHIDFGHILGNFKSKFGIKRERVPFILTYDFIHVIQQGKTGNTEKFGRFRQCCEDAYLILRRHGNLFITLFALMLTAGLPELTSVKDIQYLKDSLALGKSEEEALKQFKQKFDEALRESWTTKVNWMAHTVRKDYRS
Chain of Phosphatidylinositol 4,5-bisphosphate 3-kinase catalytic subunit alpha isoform (P42336 whole entry, canonical isoform): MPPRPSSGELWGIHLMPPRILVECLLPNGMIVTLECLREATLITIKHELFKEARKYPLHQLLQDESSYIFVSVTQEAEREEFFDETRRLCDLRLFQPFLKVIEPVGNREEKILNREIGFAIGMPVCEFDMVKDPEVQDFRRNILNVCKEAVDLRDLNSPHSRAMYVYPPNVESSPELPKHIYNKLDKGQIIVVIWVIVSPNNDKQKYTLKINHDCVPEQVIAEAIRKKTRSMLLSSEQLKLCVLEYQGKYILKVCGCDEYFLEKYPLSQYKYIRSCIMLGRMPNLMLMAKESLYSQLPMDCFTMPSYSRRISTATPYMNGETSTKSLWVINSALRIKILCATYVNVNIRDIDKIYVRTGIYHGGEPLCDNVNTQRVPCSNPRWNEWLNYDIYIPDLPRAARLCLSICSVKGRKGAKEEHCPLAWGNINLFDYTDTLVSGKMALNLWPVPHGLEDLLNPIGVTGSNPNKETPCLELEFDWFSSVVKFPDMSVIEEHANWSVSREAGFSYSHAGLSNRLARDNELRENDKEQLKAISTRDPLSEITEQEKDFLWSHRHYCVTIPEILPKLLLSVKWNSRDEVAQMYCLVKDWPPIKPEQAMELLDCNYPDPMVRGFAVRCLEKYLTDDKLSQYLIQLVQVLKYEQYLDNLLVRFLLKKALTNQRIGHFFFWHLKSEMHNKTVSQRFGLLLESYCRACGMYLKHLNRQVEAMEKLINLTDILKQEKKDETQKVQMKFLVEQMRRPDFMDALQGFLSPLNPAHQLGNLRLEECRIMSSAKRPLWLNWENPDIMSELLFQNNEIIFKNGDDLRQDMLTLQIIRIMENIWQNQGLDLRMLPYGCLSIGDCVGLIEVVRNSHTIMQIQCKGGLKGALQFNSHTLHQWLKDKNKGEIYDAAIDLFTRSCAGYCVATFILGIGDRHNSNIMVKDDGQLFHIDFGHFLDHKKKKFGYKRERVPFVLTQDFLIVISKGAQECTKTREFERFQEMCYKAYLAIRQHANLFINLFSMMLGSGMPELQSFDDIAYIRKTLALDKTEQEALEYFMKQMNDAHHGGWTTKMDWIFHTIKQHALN
Chain of Phosphatidylinositol 4,5-bisphosphate 3-kinase catalytic subunit gamma isoform (P48736 whole entry, canonical isoform): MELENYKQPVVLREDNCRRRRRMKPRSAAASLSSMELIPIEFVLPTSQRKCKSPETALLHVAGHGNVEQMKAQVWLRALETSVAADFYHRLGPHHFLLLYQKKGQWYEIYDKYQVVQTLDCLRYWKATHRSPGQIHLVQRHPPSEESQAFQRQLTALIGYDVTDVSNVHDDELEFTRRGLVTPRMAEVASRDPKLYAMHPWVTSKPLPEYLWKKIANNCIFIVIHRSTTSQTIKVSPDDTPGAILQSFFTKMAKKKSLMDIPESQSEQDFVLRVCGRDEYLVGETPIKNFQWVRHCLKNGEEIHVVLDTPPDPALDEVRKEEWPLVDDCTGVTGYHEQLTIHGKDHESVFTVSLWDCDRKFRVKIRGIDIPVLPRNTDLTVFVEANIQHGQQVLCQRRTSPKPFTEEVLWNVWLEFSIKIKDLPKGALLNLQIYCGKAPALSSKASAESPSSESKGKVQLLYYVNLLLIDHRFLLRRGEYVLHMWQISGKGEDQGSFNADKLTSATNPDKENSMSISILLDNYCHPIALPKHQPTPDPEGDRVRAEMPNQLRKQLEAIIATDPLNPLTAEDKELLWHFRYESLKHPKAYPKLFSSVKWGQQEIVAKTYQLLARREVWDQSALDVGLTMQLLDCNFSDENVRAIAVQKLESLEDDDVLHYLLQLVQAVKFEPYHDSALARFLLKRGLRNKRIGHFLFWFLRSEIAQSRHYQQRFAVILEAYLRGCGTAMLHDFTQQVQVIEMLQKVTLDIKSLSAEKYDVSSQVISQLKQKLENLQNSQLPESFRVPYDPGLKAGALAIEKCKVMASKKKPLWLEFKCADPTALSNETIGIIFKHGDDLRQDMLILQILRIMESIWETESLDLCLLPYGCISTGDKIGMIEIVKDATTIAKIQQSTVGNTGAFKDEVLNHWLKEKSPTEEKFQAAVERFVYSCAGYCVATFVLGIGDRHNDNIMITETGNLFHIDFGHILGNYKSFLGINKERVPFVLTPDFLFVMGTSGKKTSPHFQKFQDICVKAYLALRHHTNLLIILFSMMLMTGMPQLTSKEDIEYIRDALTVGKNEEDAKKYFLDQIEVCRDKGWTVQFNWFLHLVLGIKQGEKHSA

SMILES: O=C(c1cc(C2CCCN2c2ccc(F)cc2)c2oc(N3CCOCC3)cc(=O)c2c1)N1CCOCC1 (single isomer, unassigned)
- logD [10]: 2.2
- IC50 [6]: 4.5 nM
- hepatocyte CLint [8]: 8 µL/min/1e6 cells
- IC50 [9]: 1200 nM

SMILES: CN(C)C(=O)c1cc(C2CCCN2c2ccccc2)c2oc(N3CCOCC3)cc(=O)c2c1 (racemic)
- AUC [3]: 6 µM·h
- hepatocyte CLint [8]: 11 µL/min/1e6 cells
- IC50 [9]: 480 nM

SMILES: Cc1cc([C@@H](C)Nc2ccccc2)c2nc(N3CCOCC3)cc(=O)n2c1
- logD [10]: 3.6

SMILES: CN(CCO)C(=O)c1cc(C2CCCN2c2cc(F)cc(F)c2)c2oc(N3CCOCC3)cc(=O)c2c1 (racemic)
- Papp A→B [11]: 2.6 ×10⁻⁶ cm/s
- logD [10]: 2
- AUC [3]: 0.3 µM·h
- IC50 [6]: 2 nM
- hepatocyte CLint [8]: 4 µL/min/1e6 cells
- IC50 [9]: 870 nM

SMILES: O=C(c1cc(C2CCCN2c2cc(F)cc(F)c2)c2oc(N3CCOCC3)cc(=O)c2c1)N1CCC(O)CC1 (racemic)
- logD [10]: 2.3
- IC50 [6]: 3 nM
- hepatocyte CLint [8]: < 3 µL/min/1e6 cells
- IC50 [9]: 630 nM

SMILES: O=C(c1cc([C@H]2CCCN2c2cccc(F)c2)c2oc(N3CCOCC3)cc(=O)c2c1)N1CCOCC1
- clearance [12]: 47 mL/min/kg
- IC50 [1]: 19 nM
- hepatocyte CLint [13]: 134 µL/min/1e6 cells
- Papp A→B [11]: 14 ×10⁻⁶ cm/s
- bioavailability [14]: 18%
- logD [10]: 2.2
- AUC [3]: 1.7 µM·h
- Vd [15]: 0.9 L/kg
- fraction unbound [16]: 0.11
- IC50 [4]: 6.1 nM
- IC50 [5]: 340 nM
- IC50 [6]: 2.8 nM
- IC50 [7]: 5.1 nM
- hepatocyte CLint [8]: 6 µL/min/1e6 cells
- IC50 [9]: 300 nM

SMILES: CN1CCN(C(=O)c2cc([C@H]3CCCN3c3cc(F)cc(F)c3)c3oc(N4CCOCC4)cc(=O)c3c2)CC1
- Papp A→B [11]: 3.3 ×10⁻⁶ cm/s
- logD [10]: 2.3
- IC50 [6]: 2.3 nM
- hepatocyte CLint [8]: 11 µL/min/1e6 cells
- IC50 [9]: 250 nM

Further compounds by falling IC50 [9], results first:

- IC50 [1]: 24 nM
- AUC [3]: 1 µM·h
- IC50 [4]: 6.7 nM
- IC50 [5]: 330 nM
- IC50 [6]: 3.4 nM
- IC50 [7]: 8.2 nM
- hepatocyte CLint [8]: 14 µL/min/1e6 cells
- IC50 [9]: 180 nM
SMILES: CN(C)C(=O)c1cc([C@H]2CCCN2c2ccc(F)cc2)c2oc(N3CCOCC3)cc(=O)c2c1
- Ratio IC50 [2]: 50

- Papp A→B [11]: 33 ×10⁻⁶ cm/s
- logD [10]: 2.7
- AUC [3]: 2.4 µM·h
- IC50 [6]: 1.2 nM
- hepatocyte CLint [8]: 17 µL/min/1e6 cells
- IC50 [9]: 150 nM
SMILES: CN(C)C(=O)c1cc(C2CCCN2c2cc(F)cc(F)c2)c2oc(N3CCOCC3)cc(=O)c2c1 (racemic)

- logD [10]: 2.5
- IC50 [6]: 1.2 nM
- hepatocyte CLint [8]: 15 µL/min/1e6 cells
- IC50 [9]: 91 nM
SMILES: CN(C)C(=O)c1cc([C@H]2CCCN2c2cccc(F)c2)c2oc(N3CCOCC3)cc(=O)c2c1
